# From PubChem BioAssay AID504382 (The Scripps Research Institute Molecular Screening Center, 2011)
# About 460 (18%) of roughly 2,500 compounds were called active.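 How the source made its calls: active means mean activation above a cutoff of low control average plus 3 SD from the earlier screen (cut at about 12% in these data); inactive means the rest.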 Only a sample is shown.
# Test: IANBD-channel fluorescence artefacts in buffer – biochemical, artefact control for cardiac RTF calcium sensitizer project, confirmation (AID 504382)
# Settings: IANBD fluorescence interference counterscreen, EC20 Ca2+, at 7.2 µM, stronger effect = higher value, scaled: EC20 calcium 0, EC100 calcium 100
# Summary of the method: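 Also added: EC20 calcium, 0.472 mM; dosing: single nominal 7.2 µM compound dose, 0.7% DMSO final; timing: 15 min, 25 °C; detection: fluorescence intensity, excitation 480 nm, emission 540 nm; replicates: each compound tested in triplicate wells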
row,SMILES,fluorescence artifact activation
1,COc1ccc(OC)c(NC(=O)CNC(=O)Cn2c(C)cc3ccccc3c2=O)c1,1380% (active)
2,O=c1c2ccccc2nc(SCc2nc(-c3ccccc3)no2)n1-c1ccc(F)cc1,0.14% (inactive)
3,O=C(Nc1ccccc1F)C(=Cc1sc(N2CCOCC2)nc1-c1ccccc1)C(=O)Nc1ccccc1F,0.15% (inactive)
4,CCCCn1c(N)c(N(CC(C)C)C(=O)Cc2ccc(S(=O)(=O)N3CCOCC3)s2)c(=O)[nH]c1=O,3.01% (inactive)
5,CC1=N/C(=C/c2ccc([N+](=O)[O-])cc2)C(=O)N1c1ccc(Cl)cc1Cl,0.01% (inactive)
6,C/C(=N\Nc1ccc([N+](=O)[O-])cc1[N+](=O)[O-])c1cccnc1,0.07% (inactive)
7,O=C(Cn1cnc2c(cnn2-c2ccccc2)c1=O)Nc1ccc(S(=O)(=O)N2CCOCC2)cc1,7.41% (inactive)
8,O=C(NCc1ccc(F)cc1)c1cccc2c1C(=O)c1ccc(N3CCC(Cc4ccccc4)CC3)cc1S2(=O)=O,0.01% (inactive)
9,CCCC(=O)NCCCc1nc2ccccc2n1C,43.2% (active)
10,Cc1ccc2nc(/C(C#N)=C/c3ccc(-c4ccccc4C(=O)O)o3)[nH]c2c1,0.32% (inactive)
11,Cc1c(C(=O)NCc2ccc3c(c2)cc(C)n3C)cccc1[N+](=O)[O-],0.13% (inactive)
12,COc1ccc(/C=C2\SC(=O)NC2=S)cc1OC,0.32% (inactive)
13,CCOC(=O)C(C#N)C(c1cccnc1)c1c(C)[nH][nH]c1=O (configuration not stated),0.03% (inactive)
14,Cc1cc(C)c(C(N)=O)c(Nc2ccc(F)cc2)n1,0.09% (inactive)
15,O=S(=O)(c1ccccc1Cl)N1CCC(Cc2ccccc2)CC1,0.09% (inactive)
16,COc1cc2c(cc1[N+](=O)[O-])-c1ccccc1C2,70.4% (active)
17,CCc1ccc(-n2c(O)c(C=NCCN(CC)CC)c(=O)[nH]c2=O)cc1,2.92% (inactive)
18,CCCCCCNC(=O)C(C#N)c1nc2ccccc2nc1N1CCCC1 (configuration not stated),0.17% (inactive)
19,O=C(N/N=C/c1c(O)n(-c2ccc(Cl)cn2)c(=O)c2ccccc12)c1ccncc1,0.02% (inactive)
20,CCOc1ccc(C2OC34CCCCC3C(C#N)(C#N)C2(C#N)C(=N)O4)cc1OC (configuration not stated),0.1% (inactive)
21,CCc1ccccc1SCc1noc(C(=O)NCC2CCCO2)c1C(=O)O (configuration not stated),0.19% (inactive)
22,COc1ccccc1N=C1NC(=O)/C(=C/c2ccc(N(C)C)cc2)S1,0.13% (inactive)
23,COc1cccc(C(=O)Nc2cc(C(=O)NCc3ccc(C)cc3)ccc2N2CCC3(CC2)CC(c2cccc(Br)c2)=NO3)c1,-0.03% (inactive)

row,SMILES,fluorescence artifact activation
1,NC(=O)CC[C@@H]1NC(=O)[C@H](Cc2ccc(O)cc2)NC(=O)c2cc([N+](=O)[O-])cc(F)c2OCC[C@@H](C(N)=O)NC1=O,0.02% (inactive)
2,CC(C)n1cnc2c(NCc3ccccc3)cc(N[C@H](C)CO)cc21,-0.08% (inactive)
3,Cc1ccc(N=C2NC(=O)/C(=C/c3cccnc3)S2)cc1C,0.55% (inactive)
4,Cc1ccccc1-n1nnnc1SCC(C)C,32.8% (active)
5,COCCCN1C(=O)/C(=C/c2ccc(CNS(=O)(=O)c3ccccc3)o2)C(C(=O)OC)=C1C,0.04% (inactive)
6,O=[N+]([O-])c1ccc(N2N=C(c3ccccc3)CC2c2ccccc2O)cc1 (configuration not stated),47.5% (active)
7,CC1(C)NC(=O)N(CCCCOc2ccc(Cl)cc2)C1=O,0.28% (inactive)
8,Cc1ccc(N2C(=O)[C@@H]3[C@H](C2=O)C2CCCN2[C@@H]3C(=O)c2ccccc2)cc1 (some centres not stated),65.3% (active)
9,Cc1ccc(C)c(C(=O)CCC(=O)NCc2ccc(Cl)cc2)c1,0.14% (inactive)
10,CCN(CC)c1ccc(/C=C/C(=O)C2C(=O)C=C(C)OC2=O)cc1 (configuration not stated),0.16% (inactive)
11,CCCC(NC(=O)CCc1c(C)c2cc3c(-c4ccccc4)coc3cc2oc1=O)C(=O)O (configuration not stated),35.8% (active)
12,CCOC(=O)CN1C(=O)N[C@@H](c2cccc(C(F)(F)F)c2)C(C(=O)OC)=C1C,0.03% (inactive)
13,CC(C)CC[C@@H](O)[C@](C)(O)C1CC[C@@]2(O)C3=CC(=O)[C@@H]4C[C@@H](O)[C@@H](O)C[C@]4(C)C3CC[C@]12C (some centres not stated),79.3% (active)
14,O=C(NCc1ccco1)/C(=C\c1ccco1)NC(=O)c1ccc(Br)o1,24.4% (active)
15,CC1CN/C(=C\C(=O)c2ccc(Br)cc2)C(=O)N1 (configuration not stated),-0.09% (inactive)
16,COc1ccc(OC(C)C(=O)Nc2cccc(OC)c2)cc1 (configuration not stated),0.45% (inactive)
17,CC1(C)CC2CC(C)(CN2CC(=O)C(C#N)c2ccccc2)C1 (configuration not stated),0.12% (inactive)
18,Cc1ccc(C)c(NC(=O)COC(=O)Cc2ccsc2)c1,0.03% (inactive)
19,CN1c2ccccc2C(O)=C(C(=S)Nc2ccc(F)c(Cl)c2)S1(=O)=O,13.6% (active)
20,CCOC(=O)c1c(-c2ccccc2)csc1NC(=O)/C(C#N)=C/c1ccc(O)c(OC)c1,6.3% (inactive)
21,O=C1S/C(=C/c2ccc(N3CCOCC3)o2)C(=O)N1Cc1ccc(F)cc1,16.8% (active)
22,CCc1ccc(C(=O)NNc2ccccc2F)cc1,1.03% (inactive)
23,COc1ccc(NC(=O)/C(C#N)=C\c2ccc(N3CCOCC3)o2)cc1,8.28% (inactive)

row,SMILES,fluorescence artifact activation
1,Cc1cccc(N2C(=O)c3cccc4c(N)ccc(c34)C2=O)c1,0.02% (inactive)
2,O=C(c1ccccn1)N(Cc1cccs1)C1(C(=O)NC2CCCCC2)CCCCC1,0.12% (inactive)
3,COc1ccc(N(CC(=O)Nc2ccccc2C(=O)NCC(C)C)S(C)(=O)=O)cc1,0.65% (inactive)
4,C[C@@H](C(=O)N1CCNCC1)n1cc(CCCN=C(N)N)nn1,29.3% (active)
5,Cc1ccc(C(C(=O)NC(C)(C)C)N(C(=O)c2csnn2)C2CC2)cc1 (configuration not stated),34.2% (active)
6,O=[N+]([O-])c1ccc(N/N=C/c2ccc(OCc3cccc4ccccc34)cc2)nc1,-0.02% (inactive)
7,O=C(O)CCC(=O)NNC(=O)c1ccc(-c2ccccc2)cc1,49% (active)
8,COc1ccc(/C=C2\SC(=S)N(CCCC(=O)Nc3ccccn3)C2=O)cc1OC,0.11% (inactive)
9,COc1ccc2[nH]c(C(=O)N3CCC(Cc4ccccc4)CC3)cc2c1,0.13% (inactive)
10,CCOC(=O)c1sc(N)c(C#N)c1COC(=O)CNC(=O)c1ccccc1,-0.01% (inactive)
11,COc1ccc(N/C=C\C(=O)c2ccc(Br)cc2)cc1OC,15.4% (active)
12,CCOc1cc(N2CCOCC2)c(OCC)cc1NC(=O)CCS(=O)(=O)c1ccc(Cl)cc1,9.02% (inactive)
13,Cc1ccccc1S(=O)(=O)Cc1ccc(C(=O)NCCN(C)Cc2ccccc2)o1,11% (inactive)
14,CC(=O)c1ccc(NC(=O)CN2C(=O)/C(=C/C=C/c3ccccc3)SC2=S)cc1,0.03% (inactive)
15,CCOCCn1c(CN2CCN(CC)CC2)nc2c1c(=O)n(C)c(=O)n2C,21.1% (active)
16,COC(=O)CCCCCN1C(=O)/C(=C\c2ccncc2)SC1=S,-0.01% (inactive)
17,COc1ccc(C2c3ccc(O)cc3Oc3ncn(CCN4CCOCC4)c(=N)c32)cc1OC (configuration not stated),5.12% (inactive)
18,CCN1C(=S)SC(=O)C1=C1C=C(C)N(Cc2ccco2)C(C)=C1,0.18% (inactive)
19,COc1ccc(Cc2n[nH]c(=O)c3ccccc23)cc1OC,0.32% (inactive)
20,CCN1/C(=C\C=C(C(C)=O)C(C)=O)Sc2ccccc21,0.42% (inactive)
21,CCOc1ccccc1C=NNC(=O)CCCCC(=O)NN=Cc1ccccc1OCC,0.77% (inactive)
22,CCSC1=N/C(=C\C=C2/Oc3ccccc3N2CC)C(=O)S1,9.59% (inactive)
23,O=C(NN=Cc1c(O)ccc2ccccc12)c1ccncc1,-0.04% (inactive)

row,SMILES,fluorescence artifact activation
1,CCOC(=O)C1=C(C)N(CCCCCC(=O)O)C(=O)NC1c1ccccc1Cl (configuration not stated),0.06% (inactive)
2,COc1ccc(N(C)S(=O)(=O)c2ccc(Cl)c(C(=O)NCCc3ccc(Cl)cc3)c2)cc1,35.3% (active)
3,CCN(CC)c1ccc(/C=C/c2cc(-c3ccccc3)c3ccccc3n2)cc1,3.44% (inactive)
4,Cc1ccc(-c2ccc(CO)o2)cc1N,28.2% (active)
5,O=C(CSC1=NS(=O)(=O)c2ccccc2N1)N1CCCCC1,1.61% (inactive)
6,COc1cccc2c1C(=O)c1c(O)c3c(c(O)c1C2=O)C[C@@](O)(C(=O)CO)C[C@@H]3OC1CC(N)C(O)C(C)O1 (some centres not stated),0.06% (inactive)
7,CN1C(=CC=C2C=C(I)C(=O)C(I)=C2)C(C)(C)c2ccccc21,0.22% (inactive)
8,CC(OC(=O)c1c2c(nc3ccccc13)/C(=C\c1ccc3c(c1)OCO3)CCC2)C(=O)Nc1ccc(S(N)(=O)=O)cc1 (configuration not stated),0.03% (inactive)
9,COc1ccc(NC(=O)CNS(=O)(=O)c2cccs2)cc1,-0.02% (inactive)
10,Cc1nn(-c2ccccc2)c(N2CCCC2)c1/C=C1\N=C(c2ccc(OC(C)C)cc2)OC1=O,0.42% (inactive)
11,Cn1cc(/C=C2\SC(=S)N(N3CCOCC3)C2=O)c2ccccc21,0.4% (inactive)
12,Cc1cccc(/C=N/n2c(-c3ccncc3)n[nH]c2=S)c1,7.13% (inactive)
13,CSc1c(CC(=O)NCCO)n(C)c2ccccc12,4.19% (inactive)
14,CC(=O)C1=C(C)N(Cc2ccccc2)C(=O)N[C@@H]1c1cccc(C(F)(F)F)c1,-0.08% (inactive)
15,COc1cc(/C=C2\N=C3CCCCCN3C2=O)ccc1O,-0.06% (inactive)
16,CNC(=O)N(O)C1N(C)C(=O)N(CC(=O)OC)C1(C)C (configuration not stated),12.4% (active)
17,O=C1OCC/C1=C\c1ccccc1O,-0.06% (inactive)
18,COc1ccc2ccccc2c1C(O)c1nccn1C (configuration not stated),10.5% (inactive)
19,C[C@@H](NC(=O)c1ncn(C)c1C(=O)N[C@H](C)c1ccccc1)c1ccccc1,0% (inactive)
20,Nc1ccn([C@H]2C[C@H](O)[C@@H](CO)O2)c(=O)n1,0.1% (inactive)
21,Cc1ccc(-c2nc3sc(C#N)c(N)n3c(=O)c2C#N)cc1,0.13% (inactive)
22,NS(=O)(=O)c1ccc(NC(=O)COc2ccc(C(=O)c3ccc(F)cc3)cc2)cc1,545% (active)
23,COc1ccc(-n2c(C)cc(/C=C3\SC(=S)N(Cc4ccco4)C3=O)c2C)cc1,91.9% (active)
